Source: PubChem
DNMT1 inh: blocks human DNA methyltransferase DNMT1; P26358; DNMT1 molecular beacon, Hinp1I cleavage, fluorescence; inhibition (reported as % activation of signal), % at 10 µM; 0.83% of 360,000 active; AID 588458; in the data active = inhibition above about 50%
CSN inh: inhibitors of human CSN-mediated cullin deneddylation; Q92905; Purified CSN, SCF-Nedd8-OG deneddylation, fluorescence polarization; inhibition, % at 12.5 µM; 0.38% of 360,000 active; AID 651999;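 active = pattern-corrected inhibition above about 35%, with an unprinted fluorescence ratio check between 0.5 and 1.5, limit read from the data, passing the limit was not always enough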
Target sequence (Q92905 whole entry, looked up, one chain of several): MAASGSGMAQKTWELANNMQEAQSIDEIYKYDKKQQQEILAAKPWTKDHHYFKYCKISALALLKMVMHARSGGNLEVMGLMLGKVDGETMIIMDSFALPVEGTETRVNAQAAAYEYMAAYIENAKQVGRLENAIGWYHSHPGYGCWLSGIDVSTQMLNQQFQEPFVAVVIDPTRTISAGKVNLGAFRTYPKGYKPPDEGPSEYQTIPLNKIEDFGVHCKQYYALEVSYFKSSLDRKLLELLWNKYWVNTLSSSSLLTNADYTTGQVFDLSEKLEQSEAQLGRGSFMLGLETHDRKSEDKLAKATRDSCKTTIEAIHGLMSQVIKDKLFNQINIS
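Assay system: HEK293T-derived human Csn5 enzyme; quantity: 0.24 nM enzyme; medium: Tris/NaCl/DTT buffer, pH 7.5; also added: substrate SCFSkp2-Nedd8OG, 10 nM; doses: 12.5 µM compound; schedule: 90 min reaction at room temperature; signal: FP; read-out: % inhibition of substrate cleavage by Csn5; benchmarks: substrate-only high control, full reaction low control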
SUMO1 PPI mod: SUMO1-SIM interaction modulation; SUMO1 binding to a labelled peptide, TR-FRET, 1 h; inhibition, % at 20 µM; 0.33% of 360,000 active; AID 602429; in the data active = inhibition above about 37%
SKN-1 inh: C. elegans SKN-1 inhibition. C. elegans VP596 Pgst-4::GFP/RFP ratio, acrylamide-induced, 24 h. inhibition, % at 21.8 µM. 0.49% of 360,000 active. AID 624304;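 active = interference check ratio from 0.5 to 1.5 plus GFP to RFP signal ratio inhibition reaching or exceeding a fixed threshold, cut at about 30% in these data, passing the limit was not always enough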
Rpn11 inh: inhibitors of human proteasome Rpn11; O00487; human 26S proteasome, Ub4-pepOG fluorescence polarization; 20S core pre-blocked with epoxomicin; inhibition, % at 20 µM; 0.59% of 360,000 active;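 active = inhibition at 20 µM, scaled to each plate's controls, above about 33%, limit read from the data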
Target sequence (O00487 whole entry, looked up): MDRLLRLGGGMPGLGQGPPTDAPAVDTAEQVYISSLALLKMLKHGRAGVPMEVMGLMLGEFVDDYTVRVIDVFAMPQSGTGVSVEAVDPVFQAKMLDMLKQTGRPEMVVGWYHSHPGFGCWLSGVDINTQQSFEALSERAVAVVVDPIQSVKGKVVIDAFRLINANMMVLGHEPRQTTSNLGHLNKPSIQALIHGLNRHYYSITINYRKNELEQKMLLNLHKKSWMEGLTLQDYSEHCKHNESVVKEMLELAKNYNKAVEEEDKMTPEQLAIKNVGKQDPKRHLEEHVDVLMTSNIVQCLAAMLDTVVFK
MT1-MMP act inh: blocks activation of human MT1-MMP | 0.061% of 360,000 active | P50281 | GFP/RFP ratio change, % at 20 µM | HT1080 RFP-PRO-GFP cells, GFP/RFP ratio fluorescence, overnight; percent of plate control window, DMSO zero;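 active = GFP/RFP ratio change of at least 30% with cell ATP level not reduced by more than half and red fluorescence within 50% of control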
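Material – HT1080 RFP-PRO-GFP cells · Control set – DMSO wells and RFP-L50D-GFP cells · Incubation – overnight cell settling, then overnight compound exposure, 37 °C, 5% CO2 · Compound dosing – single-point 20 µM compound, 1% DMSO · Read-out – GFP/RFP fluorescence ratio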
Hits are given with their value; n = inactive; x = no result shown; + = active, no number. Hits are enriched below; roughly 2.3% of the tested compounds scored in any of these assays.

SMILES | DNMT1 inh | CSN inh | SUMO1 PPI mod | SKN-1 inh | Rpn11 inh | MT1-MMP act inh
O=C(CSc1nc(O)cc(=O)[nH]1)Nc1ccc2c(c1)CCC2 | n | n | n | 45.6 | n | n
CCc1nc2ccc(C(=O)Nc3cccc(OC)c3)cn2c1N(C)Cc1ccc(OC)cc1 | n | n | n | n | n | n
CCOC(=O)c1ccc(-c2ccc(/C=N/NC(=O)CN(c3ccccc3Cl)S(C)(=O)=O)o2)cc1 | n | n | n | n | n | n
COC(=O)C[C@H]1C=C[C@H](NC(=O)Nc2ccccc2)[C@@H](CO)O1 | x | n | n | n | x | n
COc1ccc(OC)c(/C=C2\S/C(=N/NC(=O)c3ccc4ccccc4c3)NC2=O)c1 | n | 51 | n | n | x | n
Cc1ccc(S(=O)(=O)n2cccc2/C=C/[N+](=O)[O-])cc1 | n | n | n | n | n | n
CC(=O)c1cccc(NC(=O)C2Cc3c(-c4ccccc4Oc4ccccc4)ccnc3O2)c1 (stereo unspecified) | n | n | n | n | n | n
O=S(=O)(O)c1cc(O)c2ccc(Nc3ccccc3)cc2c1 | 100 | n | 83 | n | n | n
CCSc1nc(N)c(C#N)c(-c2ccco2)c1C#N | n | n | n | n | n | n
O=C(N1CCCCC1)C1(c2ccccc2)CCCCC1 | n | 37 | n | n | n | n
COc1ccc(CN2CC[C@@H]3CN(C(C)=O)[C@H](c4ccccc4Br)C[C@@H]32)cc1 | n | 161 | n | n | n | n
O=C1NC(=O)/C(=C/c2ccc(-c3cccc([N+](=O)[O-])c3)o2)S1 | n | n | 55.4 | n | n | n
Nc1ncnc2c1ccn2[C@H]1CN(Cc2ccc(Cl)cc2)C[C@@H](CO)O1 | n | n | n | n | n | n
O=C(NCc1ccccc1)C(C1CC1)n1c(=O)c(-c2ccco2)nc2ccccc21 (stereo unspecified) | x | n | n | n | x | n
COC(=O)C1(C(=O)OC)C[C@H](c2ccc(OC)cc2)N(Cc2ccccc2OC)[C@@H]1c1cccs1 | x | n | n | n | x | n
CCCCNC(=O)C[C@@H]1C[C@@]2(C(=O)OCC)CCCC=C2N(CCC2=CCCCC2)C1=O | x | n | n | n | x | n
O=C(C[C@H]1CC[C@@H]2[C@H](COC[C@@H](O)CN2Cc2cccc(F)c2)O1)NCC1CCCCC1 | x | n | n | n | x | n
COC(=O)c1[nH]c2ccccc2c1NC(=O)C(C)N1CCOCC1 (stereo unspecified) | n | n | n | 38 | n | n
O=c1[nH]ncn2cccc12 | n | n | n | 46.2 | n | n
CCOC(=O)CN(C(=O)CNC(=O)c1cccs1)C(C(=O)NC1CCCCC1)c1cccs1 (stereo unspecified) | n | n | n | 45.6 | n | n
O=C(Nc1ccccc1Oc1ccccc1)c1cccs1 | n | n | n | 42 | n | n
COc1cc2c(c(OC)c1OC)-c1ccc(NCc3ccccc3)c(=O)cc1C(NC(C)=O)CC2 (stereo unspecified) | n | n | n | n | n | n
O=C(O)CCc1ccc(-c2ccccc2)n1NC(=O)c1ccco1 | n | n | n | 39 | n | n
Cc1cc(C)nc(N2C(=O)CC(C(C)c3ccccc3)C2=O)n1 (stereo unspecified) | n | n | n | 36.7 | n | n
O=C(c1[nH]c(C(F)(F)F)nc1-c1ccccc1)N1CCN(Cc2c(F)cccc2Cl)CC1 | n | n | n | n | n | n
SMILES | DNMT1 inh | CSN inh | SUMO1 PPI mod | SKN-1 inh | Rpn11 inh | MT1-MMP act inh
Nc1c(C(=O)Nc2ccc(F)cc2)sc2nc(-c3ccco3)ccc12 | n | n | n | 45 | n | n
Cn1c(N=Nc2ccc(N3CCOCC3)cc2)[n+](C)c2ccccc21 | n | n | n | 39 | n | n
CCCCNC(=O)C1(C)CCN1Cc1cccc2c(OC)cc(C(=O)OCC)cc12 (stereo unspecified) | n | n | n | n | n | n
CCOc1ccc(-c2nn(-c3ccccc3)cc2/C=C(\C#N)S(=O)(=O)c2ccccc2)cc1C | n | n | n | 41.5 | n | n
N#C/C(=C\c1ccc(N2CCOCC2)cc1)c1ccccc1 | n | n | n | 48 | n | n
CCc1nc2ccccc2c(C(=O)OCC(=O)N(CCOC)c2c(N)n(Cc3ccccc3)c(=O)[nH]c2=O)c1C | n | + | n | 41 | n | n
COc1ccc(Cn2cc(CN3CC(N4CCN(CCN(C)C)CC4)CS3(=O)=O)nn2)cc1 (stereo unspecified) | x | n | n | n | x | n
CCOC(=O)N1CCN(C(=O)C[C@@H]2C[C@@]3(C(=O)OC)CC(C)(C)CC=C3N(CCc3ccc(OC)c(OC)c3)C2=O)CC1 | x | n | n | n | x | n
Cn1c(=O)c(NCCO)c2c3c(cccc31)C(=O)c1ccccc1-2 | 142 | n | n | n | n | n
Cc1cccc(NS(=O)(=O)c2ccc(NC(=O)N3CCCCC3)cc2)c1 | n | 43 | n | n | n | n
Cn1c(=O)c(NCCc2ccccc2)c2c3c(cccc31)C(=O)c1ccccc1-2 | 76 | n | n | n | n | n
COc1cccc(-c2noc(-c3cccs3)n2)c1 | n | n | n | 91.3 | n | n
O=[N+]([O-])c1ccc(/C=C/c2ccc3ccccc3n2)cc1 | n | n | n | n | n | n
COC(=O)Cn1ncn2cccc2c1=O | n | n | n | n | n | n
COc1ccc(-c2sc3ccccc3c2-c2cc(OC)ccc2C=O)cc1 | x | n | n | n | x | n
COc1ccccc1Nc1nc(Cl)c(C=O)s1 | n | 38 | n | n | x | n
Fc1ccc(-c2nnc(-c3ccc4ccccc4c3)o2)cc1 | n | n | n | 43.1 | n | n
CSc1cc(-c2ccco2)oc1C(=O)c1ccco1 | n | n | n | 36 | n | n
CC(=O)N1CCc2cc(NC(=O)C3(C)CCN3CCc3ccccc3)ccc21 (stereo unspecified) | n | n | n | n | n | n
CCOc1ccc(CCNC(=O)CN2C(=O)NC3(CCCCCC3)C2=O)cc1OCC | n | n | 48 | n | n | n
COc1ccc(C(=O)N/N=C(\C)c2ccc3c(c2)C2C=CCC2C(c2ccccc2)N3)cc1 (stereo unspecified) | n | n | n | n | n | n
Cc1ccc(C)c(N(CC(=O)N/N=C/c2ccc(-c3ccc([N+](=O)[O-])cc3)o2)S(=O)(=O)c2ccccc2)c1 | n | 44 | n | n | x | n
CN1CCN(C(=O)CCN2C(=O)/C(=C\c3ccc(F)cc3)SC2=S)CC1 | n | n | n | n | n | n
Cc1nc2cc(-c3ccsc3-n3c(C)ccc3C)[nH]n2c(=O)c1Cl | n | n | 41 | n | n | n
N#Cc1ccc(-c2nc3c4ccccc4ccn3c2Cc2ccccc2C(F)(F)F)cc1 | n | n | n | 42 | x | n
Cc1ccc(C)c(NC(=O)CSc2nc(C)cc(C)c2C#N)c1 | n | n | n | n | n | n
COCC(=O)Nc1ccccc1C(=O)Nc1ccc(OC)cc1 | n | n | n | n | n | n
CCOc1cc2c(C#N)c(N3CCCC3)nc(N)c2c(N)n1 | n | n | n | n | n | n
